# ChEMBL document CHEMBL4261571, “Development of highly active anti-Pneumocystis bisbenzamidines: insight into the influence of selected substituents on the in vitro activity” (Medchemcomm, 2017)
# Activity calls are given as the source filed them. The calls are words filed in the database; no cut-off is given here.
# How the values were obtained:
# Pneumocystis carinii [1] = test: Antipneumocystis activity against Pneumocystis carinii after 24 to 72 hrs by ATP-based luciferin-luciferase assay; type: functional, organism-based
# Outline: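 P. carinii from immunosuppressed rat lungs (methylprednisolone 20 mg/kg s.c. weekly) was cryopreserved. It was exposed to compounds diluted in RPMI 1640 at 36 °C, 5% CO2, for 24, 48 and 72 h. ATP was measured by luciferin-luciferase luminescence after background subtraction. Triplicate wells of duplicate assays were averaged. % ATP reduction was calculated against media control, and IC50 came from linear regression.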
# A549 = test: Cytotoxicity against human A549 cells assessed as decrease in cell viability after 24 to 72 hrs by ATP-based luciferin-luciferase assay
# Outline: (§1)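 A549 cells in DMEM and L2 cells in F12, each with 10% fetal calf serum, 1% MEM vitamins and 1% NEAA, were plated at 2 × 10^5/ml and grown to confluence. They were exposed first to 100 µg/ml, then to 100, 10, 1 and 0.1 µg/ml, for 24, 48 and 72 h in duplicate wells. Cells were lysed with 0.1 M NaOH and ATP was read by luciferin-luciferase luminescence. IC50 came from linear regression of % ATP reduction.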
# [2] = Cytotoxicity against rat L2 cells assessed as decrease in cell viability after 24 to 72 hrs by ATP-based luciferin-luciferase assay; outline: as §1
# Pneumocystis carinii [3] = test: Antipneumocystis activity against Pneumocystis carinii at 100 ug/ml after 24 to 72 hrs by ATP-based luciferin-luciferase assay; type: functional, organism-based
# Outline: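 Single high-dose screen at 100 µg/ml against rat-derived, cryopreserved P. carinii in RPMI 1640 at 36 °C, 5% CO2, read at 24, 48 and 72 h. ATP was measured by luminescence after background subtraction, with triplicate wells of duplicate assays averaged. % ATP reduction was calculated relative to media control. Controls were media, DMSO vehicle, ampicillin 10 µg/ml and pentamidine isethionate 1 µg/ml.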
# [4] = biological target: Luciferin 4-monooxygenase (Photinus pyralis) (UniProt P08659); test: Effect on luciferin/firefly luciferase reaction assessed as quench effect at 100 ug/ml
# Sequence of Luciferin 4-monooxygenase (Photinus pyralis) (P08659 whole entry): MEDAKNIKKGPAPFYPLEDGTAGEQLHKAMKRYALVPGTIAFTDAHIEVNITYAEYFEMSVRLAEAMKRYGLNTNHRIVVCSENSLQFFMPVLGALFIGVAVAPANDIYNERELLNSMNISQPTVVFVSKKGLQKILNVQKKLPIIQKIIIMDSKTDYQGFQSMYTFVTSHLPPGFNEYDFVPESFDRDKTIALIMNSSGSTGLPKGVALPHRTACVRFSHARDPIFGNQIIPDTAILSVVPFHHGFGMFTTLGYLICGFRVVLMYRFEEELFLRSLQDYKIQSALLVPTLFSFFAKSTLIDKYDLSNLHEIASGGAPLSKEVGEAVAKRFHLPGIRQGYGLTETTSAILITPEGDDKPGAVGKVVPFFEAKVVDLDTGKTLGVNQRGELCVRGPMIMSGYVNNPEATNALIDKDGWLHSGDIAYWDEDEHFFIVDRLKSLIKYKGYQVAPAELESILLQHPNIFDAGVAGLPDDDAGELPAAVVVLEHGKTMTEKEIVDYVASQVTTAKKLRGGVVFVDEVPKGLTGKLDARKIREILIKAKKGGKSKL
IC50 (Pneumocystis carinii [1]) [µM],Activity (Pneumocystis carinii [3]),Activity [4],Structure (SMILES),IC50 (A549) [µM],IC50 [2] [µM]
< 0.213,Active,inactive,Cc1cc(C(=N)N)cc(C)c1OCCCCCOc1c(C)cc(C(=N)N)cc1C,32.2,19
0.036,Active,inactive,COc1cc(C(=N)N)cc(Br)c1OCCCCCOc1c(Br)cc(C(=N)N)cc1OC,26.3,29.5
0.014,Active,inactive,N=C(N)c1ccc(OCCOCCOc2ccc(C(=N)N)cc2[N+](=O)[O-])c([N+](=O)[O-])c1,> 100,176
1.52,Active,inactive,Cc1cc(C(=N)N)cc(C)c1OCCN(CCOc1c(C)cc(C(=N)N)cc1C)S(=O)(=O)c1ccccc1,> 100,> 100
< 0.209,Active,inactive,CCN(CCOc1ccc(C(=N)N)cc1)CCOc1ccc(C(=N)N)cc1,> 100,> 100
0.062,Active,inactive,N=C(N)c1ccc(NCCOCCNc2ccc(C(=N)N)cc2[N+](=O)[O-])c([N+](=O)[O-])c1,> 100,> 100
0.076,Active,inactive,CN(C(=O)CCC(=O)N(C)c1ccc(C(=N)N)cc1)c1ccc(C(=N)N)cc1,> 100,> 100
1.69,Active,inactive,CCCNC(=N)c1ccc(CN2CCN(Cc3ccc(C(=N)NCCC)cc3)CC2)cc1,> 100,> 100
0.303,Active,inactive,CN(C(=O)CCCC(=O)N(C)c1ccc(C(=N)N)cc1)c1ccc(C(=N)N)cc1,> 100,> 100
0.083,Active,inactive,CCCCNC(=N)c1ccc(CN2CCN(Cc3ccc(C(=N)NCCCC)cc3)CC2)cc1,> 100,> 100
< 0.175,Active,15%,N=C(N)c1ccc(NCCOCCNc2ccc(C(=N)N)cc2N)c(N)c1,> 100,> 100
0.011,Active,inactive,N=C(N)c1ccc(OCCOCCOc2ccc(C(=N)N)cc2N)c(N)c1,> 100,> 100
0.01,Active,inactive,c1cc(C2=NCCN2)ccc1SCCOCCSc1ccc(C2=NCCN2)cc1,30.6,> 100
0.175,Active,inactive,Cc1cc(C(=N)N)cc(C)c1OCCOCCOc1c(C)cc(C(=N)N)cc1C,75.8,16.7
0.109,Active,inactive,N=C(N)c1ccc(CN2CCN(Cc3ccc(C(=N)N)cc3)CC2)cc1,> 100,> 100
< 0.223,Active,inactive,N=C(N)c1ccc(SCCOCCSc2ccc(C(=N)N)cc2)cc1,50.9,26.4
0.012,Active,inactive,CN(C(=O)CCCCC(=O)N(C)c1ccc(C(=N)N)cc1)c1ccc(C(=N)N)cc1,> 100,> 100
0.568,Active,inactive,N=C(N)c1ccc(NC(=O)CSCC(=O)Nc2ccc(C(=N)N)cc2)cc1,> 100,> 100
0.146,Active,inactive,N=C(N)c1ccc(NC(=O)COCC(=O)Nc2ccc(C(=N)N)cc2)cc1,> 100,> 100
–,inactive,–,C/N=C(\NC)c1ccc(CN2CCN(Cc3ccc(/C(=N/C)NC)cc3)CC2)cc1,–,–
–,–,–,N=C(N)c1ccc(OCCCCCOc2ccc(C(=N)N)cc2)cc1 [PENTAMIDINE],–,33.8
0.041,Active,inactive,CCCCCNC(=N)c1ccc(CN2CCN(Cc3ccc(C(=N)NCCCCC)cc3)CC2)cc1,> 100,> 100
